Reference: ChEMBL document CHEMBL2010692, “Inhibitory effect of novel S,N-bisphosphonates on some carcinoma cell lines, osteoarthritis, and chronic inflammation” (Eur J Med Chem, 2012)

How the values were obtained:
Mus musculus [1] = assay: Antiinflammatory activity in methylated bovine serum albumin sensitized delayed-type hypersensitivity granuloma mouse model assessed as reduction of granuloma wet weight at 100 mg/kg, sc qd for 9 days; type: functional; settings: 216 h, route subcutaneous
Outline: (§1)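 Groups of 10 female mice (25 g) were sensitized sc over the inguinal lymph node with mBSA emulsion in saline, Freund's incomplete adjuvant and dextran. Three weeks later, two 6-mm hydroxyapatite discs soaked in mBSA (30 mg/mL saline) were implanted sc in the dorsum. Compounds at pH 7.4 were given sc into the scruff at 0.1 mL/10 g, daily from implantation to day 9. Granuloma wet and dry weights were recorded as % inhibition.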

Mus musculus [2] = assay: Antiinflammatory activity in methylated bovine serum albumin sensitized delayed-type hypersensitivity granuloma mouse model assessed as reduction of granuloma wet weight at 25 mg/kg, sc qd for 9 days; type: functional; settings: 216 h, route subcutaneous; outline: as §1
Mus musculus [3] = assay: Antiinflammatory activity in methylated bovine serum albumin sensitized delayed-type hypersensitivity granuloma mouse model assessed as reduction of granuloma dry weight at 60 mg/kg, sc qd for 9 days; type: functional; settings: 216 h, route subcutaneous; outline: as §1
Rattus norvegicus [4] = assay: Antiarthritic activity in complete Freund's adjuvant-induced rat arthritis model assessed as reduction of paw volume in injected paw at 30 mg/kg, sc qd for 28 days; type: functional; settings: 672 h, route subcutaneous
Outline: (§2)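 Rat adjuvant-induced polyarthritis. Compounds were dissolved or suspended in sterile saline, sonicated as needed, brought to pH 7.0 with NaOH, and kept as frozen aliquots, fresh each dosing day. Dosing was sc once daily for 28 days, by body weight. The arthritic control group got vehicle sc. Injected and noninjected hindpaw volumes were measured on day 28 by mercury displacement plethysmography and expressed as % inhibition.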

Mus musculus [5] = assay: Toxicity in albino mouse assessed as toxic symptoms at 500 to 1000 mg/kg, ip after 24 hrs; settings: in vivo
Mus musculus [6] = assay: Antiinflammatory activity in methylated bovine serum albumin sensitized delayed-type hypersensitivity granuloma mouse model assessed as reduction of granuloma dry weight at 25 mg/kg, sc qd for 9 days; type: functional; settings: 216 h, route subcutaneous; outline: as §1
Rattus norvegicus [7] = assay: Antiarthritic activity in complete Freund's adjuvant-induced rat arthritis model assessed as reduction of paw volume in injected paw at 10 mg/kg, sc qd for 28 days; type: functional; settings: 672 h, route subcutaneous; outline: as §2
Rattus norvegicus [8] = assay: Antiarthritic activity in complete Freund's adjuvant-induced rat arthritis model assessed as reduction of paw volume in injected paw at 20 mg/kg, sc qd for 28 days; type: functional; settings: 672 h, route subcutaneous; outline: as §2
Rattus norvegicus [9] = assay: Antiarthritic activity in complete Freund's adjuvant-induced rat arthritis model assessed as reduction of paw volume in non-injected paw at 10 mg/kg, sc qd for 28 days; type: functional; settings: 672 h, route subcutaneous; outline: as §2
Rattus norvegicus [10] = assay: Antiarthritic activity in complete Freund's adjuvant-induced rat arthritis model assessed as reduction of paw volume in non-injected paw at 20 mg/kg, sc qd for 28 days; type: functional; settings: 672 h, route subcutaneous; outline: as §2
Rattus norvegicus [11] = assay: Antiarthritic activity in complete Freund's adjuvant-induced rat arthritis model assessed as reduction of paw volume in injected paw at 50 mg/kg, sc qd for 28 days; type: functional; settings: 672 h, route subcutaneous; outline: as §2
Rattus norvegicus [12] = assay: Antiarthritic activity in complete Freund's adjuvant-induced rat arthritis model assessed as reduction of paw volume in non-injected paw at 50 mg/kg, sc qd for 28 days; type: functional; settings: 672 h, route subcutaneous; outline: as §2
Mus musculus [13] = assay: Toxicity in albino mouse assessed as mortality at 500 to 1000 mg/kg, […] after 24 hrs; type: organism-based; design: dose 500-1000 mg/kg; settings: in vivo
Outline: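 Albino mice (20-25 g) were split into 6 groups of 8. Compounds were given at 500, 750 and 1000 mg/kg; controls received buffer only. Toxic symptoms, mortality and postmortem findings were recorded 24 h after administration. LD50 was calculated by the Dm − Σ(z×d)/n formula.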

Mus musculus [14] = assay: Antiinflammatory activity in methylated bovine serum albumin sensitized delayed-type hypersensitivity granuloma mouse model assessed as reduction of granuloma wet weight at 60 mg/kg, sc qd for 9 days; type: functional; settings: 216 h, route subcutaneous; outline: as §1
Mus musculus [15] = assay: Antiinflammatory activity in methylated bovine serum albumin sensitized delayed-type hypersensitivity granuloma mouse model assessed as reduction of granuloma dry weight at 100 mg/kg, sc qd for 9 days; type: functional; settings: 216 h, route subcutaneous; outline: as §1
Rattus norvegicus [16] = assay: Antiarthritic activity in complete Freund's adjuvant-induced rat arthritis model assessed as reduction of paw volume in non-injected paw at 30 mg/kg, sc qd for 28 days; type: functional; settings: 672 h, route subcutaneous; outline: as §2
HepG2 = assay: Cytotoxicity against human HepG2 cells after 48 hrs by SRB assay; type: functional, cell-based; settings: HepG2, 48 h
Outline: (§3)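 Cells were seeded at 10^4 per well and allowed to attach for 24 h. They were then exposed to four compound concentrations (5, 12.5, 25, 50), each in triplicate wells, for 48 h at 37 °C in 5% CO2. Cells were fixed and stained with sulforhodamine B, washed with acetic acid, and bound dye was recovered in Tris-EDTA pH 7.4 and read on a plate reader. IC50 was taken from survival curves using the triplicate means.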

MCF7 = assay: Cytotoxicity against human MCF7 cells after 48 hrs by SRB assay; type: functional, cell-based; settings: MCF7, 48 h; outline: as §3
HeLa = assay: Cytotoxicity against human HeLa cells after 48 hrs by SRB assay; type: functional, cell-based; outline: as §3
HCT-116 = assay: Cytotoxicity against human HCT116 cells after 48 hrs by SRB assay; type: functional, cell-based; settings: HCT-116, 48 h; outline: as §3
Mus musculus [17] = assay: Antiinflammatory activity in methylated bovine serum albumin sensitized delayed-type hypersensitivity granuloma mouse model assessed as reduction of granuloma wet weight at 50 mg/kg, sc qd for 9 days; type: functional; settings: 216 h, route subcutaneous; outline: as §1
Rattus norvegicus [18] = assay: Antiarthritic activity in complete Freund's adjuvant-induced rat arthritis model assessed as reduction of paw volume in non-injected paw at 100 mg/kg, sc qd for 28 days; type: functional; settings: 672 h, route subcutaneous; outline: as §2
Rattus norvegicus [19] = assay: Antiarthritic activity in complete Freund's adjuvant-induced rat arthritis model assessed as reduction of paw volume in injected paw at 100 mg/kg, sc qd for 28 days; type: functional; settings: 672 h, route subcutaneous; outline: as §2
Mus musculus [20] = assay: Antiinflammatory activity in methylated bovine serum albumin sensitized delayed-type hypersensitivity granuloma mouse model assessed as reduction of granuloma dry weight at 50 mg/kg, sc qd for 9 days; type: functional; settings: 216 h, route subcutaneous; outline: as §1

| Structure (SMILES) | inhibition in vivo at 100 mg/kg (Mus musculus [1]) | inhibition in vivo at 25 mg/kg (Mus musculus [2]) | inhibition in vivo at 60 mg/kg (Mus musculus [3]) | inhibition in vivo at 30 mg/kg (Rattus norvegicus [4]) | inhibition in vivo at 25 mg/kg (Mus musculus [6]) | inhibition in vivo at 10 mg/kg (Rattus norvegicus [7]) | inhibition in vivo at 20 mg/kg (Rattus norvegicus [8]) | inhibition in vivo at 10 mg/kg (Rattus norvegicus [9]) | inhibition in vivo at 20 mg/kg (Rattus norvegicus [10]) | inhibition in vivo at 50 mg/kg (Rattus norvegicus [11]) | inhibition in vivo at 50 mg/kg (Rattus norvegicus [12]) | inhibition in vivo at 60 mg/kg (Mus musculus [14]) | inhibition in vivo at 100 mg/kg (Mus musculus [15]) | inhibition in vivo at 30 mg/kg (Rattus norvegicus [16]) | also measured |
| --- | --- | --- | --- | --- | --- | --- | --- | --- | --- | --- | --- | --- | --- | --- | --- |
| CCOP(=O)(OCC)C1=C(S)c2ccccc2N(C)P1(=O)OCC (centres undefined) | 50% | 33% | 53% | 35% | 50% | 18% | 27% | 66% | 60% | 37% | 76% | 48% | 55% | 73% | Activity (Mus musculus [5]): Non-toxic; Activity (Mus musculus [13]): Non-toxic |
| CCOP(=O)(OCC)C1(P(=O)(OCC)OCC)Nc2ccccc2C1=S | 44% | 24% | 42% | 11% | 30% | 5% | 7% | 48% | 60% | 15% | 64% | 31% | 46% | 58% | – |
| CCOP(=O)(OCC)C1(P(=O)(OCC)OCC)C(=S)c2ccccc2N1C | 38% | 33% | 45% | 32% | 36% | 15% | 23% | 45% | 55% | 30% | 68% | 45% | 48% | 70% | IC50 (HepG2): 14.7 µM; IC50 (MCF7): 16.5 µM; IC50 (HeLa): 15.2 µM; Activity (Mus musculus [5]): Non-toxic; Activity (Mus musculus [13]): Non-toxic; IC50 (HCT-116): 8.27 µM |
| CCOP1(=O)Nc2ccccc2C(S)=C1P(=O)(OCC)OCC (centres undefined) | 51% | 33% | 42% | 14% | 38% | < 5% | 10% | 66% | 56% | 25% | 75% | 44% | 50% | 68% | – |
| CN1c2ccccc2C(=S)C1(P(=O)(O)O)P(=O)(O)O | 25% | – | – | – | – | – | – | – | – | < 5% | 18% | – | 32% | – | inhibition in vivo at 50 mg/kg (Mus musculus [17]): 15%; inhibition in vivo at 100 mg/kg (Rattus norvegicus [18]): 27%; inhibition in vivo at 100 mg/kg (Rattus norvegicus [19]): 13%; inhibition in vivo at 50 mg/kg (Mus musculus [20]): 16% |
| CCOP(=O)(OCC)C1(P(=O)(OCC)OCC)C(=S)c2ccccc2N=C1c1ccccc1 | 43% | 13% | 32% | 30% | 22% | < 5% | 12% | 40% | 60% | 28% | 70% | 35% | 48% | 68% | IC50 (HepG2): 20.4 µM; IC50 (MCF7): 15.6 µM; IC50 (HeLa): 27.1 µM; IC50 (HCT-116): 22.8 µM |
| CCOP(=O)(OCC)C1(P(=O)(OCC)OCC)C(=S)c2ccccc2N=C1C | 40% | 20% | 37% | 18% | 24% | < 5% | 23% | 38% | 61% | 20% | 66% | 30% | 44% | 72% | – |
| O=P(O)(O)C1(P(=O)(O)O)C(=S)c2ccccc2N=C1C1CCCCC1 | 24% | – | – | – | – | – | – | – | – | < 5% | 8% | – | 36% | – | inhibition in vivo at 50 mg/kg (Mus musculus [17]): 19%; inhibition in vivo at 100 mg/kg (Rattus norvegicus [18]): 14%; inhibition in vivo at 100 mg/kg (Rattus norvegicus [19]): 16%; inhibition in vivo at 50 mg/kg (Mus musculus [20]): 28% |
| CC1=Nc2ccc(Br)cc2C(=S)C1(P(=O)(O)O)P(=O)(O)O | 13% | – | – | – | – | – | – | – | – | < 5% | 12% | – | 25% | – | inhibition in vivo at 50 mg/kg (Mus musculus [17]): < 10%; inhibition in vivo at 100 mg/kg (Rattus norvegicus [18]): 18%; inhibition in vivo at 100 mg/kg (Rattus norvegicus [19]): 21%; inhibition in vivo at 50 mg/kg (Mus musculus [20]): 18% |
| CCOP(=O)(OCC)C1(P(=O)(OCC)OCC)N=C(c2ccc(N(CC)CC)cc2)c2ccccc2C1=S | 34% | 22% | 40% | 16% | 32% | < 5% | 20% | 44% | 56% | 24% | 65% | 31% | 44% | 52% | Activity (Mus musculus [5]): Non-toxic; Activity (Mus musculus [13]): Non-toxic |
| CCN(CC)c1ccc(C2=NC(P(=O)(O)O)(P(=O)(O)O)C(=S)c3ccccc32)cc1 | 23% | – | – | – | – | – | – | – | – | < 5% | 10% | – | 30% | – | inhibition in vivo at 50 mg/kg (Mus musculus [17]): 16%; inhibition in vivo at 100 mg/kg (Rattus norvegicus [18]): 24%; inhibition in vivo at 100 mg/kg (Rattus norvegicus [19]): 18%; inhibition in vivo at 50 mg/kg (Mus musculus [20]): 26% |
| CCOP(=O)(OCC)C1(P(=O)(OCC)OCC)N=C(c2ccc(C)cc2)c2ccccc2C1=S | – | – | – | – | – | – | – | – | – | – | – | – | – | – | IC50 (HepG2): 25.2 µM; IC50 (MCF7): 30.4 µM; IC50 (HeLa): 26.7 µM; IC50 (HCT-116): 18.3 µM |
| O=P(O)(O)C(Cl)(Cl)P(=O)(O)O [CLODRONIC ACID] | 44% | 30% | 44% | 34% | 33% | 23% | 28% | 56% | 70% | 35% | 68% | 40% | 48% | 62% | – |
| COc1cccc2c1C(=O)c1c(O)c3c(c(O)c1C2=O)C[C@@](O)(C(=O)CO)C[C@@H]3O[C@H]1C[C@H](N)[C@H](O)[C@H](C)O1 [DOXORUBICIN] | – | – | – | – | – | – | – | – | – | – | – | – | – | – | IC50 (HepG2): 5.7 µM; IC50 (HCT-116): 6.86 µM |
